Data published in ChEMBL document CHEMBL4257446, “Synthesis and biological evaluation of chalcone-linked pyrazolo[1,5-a]pyrimidines as potential anticancer agents” (Medchemcomm, 2017).
pIC50: −log10 of the molar value. Active and inactive are the calls of the source. No cut-off for these calls is given here.

Columns and labels:
MDA-MB-231 = test: Antiproliferative activity against human MDA-MB-231 cells after 24 hrs by MTT assay; type: functional, cell-based; conditions: MDA-MB-231, 24 h
Procedure, shortened: (§1)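 Cells exposed to a range of compound concentrations; viability read by MTT assay. IC50 (concentration giving 50% growth inhibition) calculated and reported as mean ± S.D. of three independent experiments, each run in triplicate.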

A549 [1] = test: Antiproliferative activity against human A549 cells after 24 hrs by MTT assay; type: functional, cell-based; conditions: A549, 24 h; procedure, shortened: as §1
DU-145 = test: Antiproliferative activity against human DU145 cells after 24 hrs by MTT assay; type: functional, cell-based; conditions: DU-145, 24 h; procedure, shortened: as §1
HEK293 [2] = test: Antiproliferative activity against HEK293 cells after 24 hrs by MTT assay; type: cell-based; conditions: Homo sapiens, HEK293, 24 h
A549 [3] = test: Cell cycle arrest in human A549 cells assessed as accumulation of cells at G2/M phase at 2 uM after 24 hrs by propidium iodide staining-based flow cytometric analysis (reference value: 20.4%); type: functional
HEK293 [4] = test: Cell cycle arrest in HEK293 cells after 24 hrs by propidium iodide staining-based flow cytometric analysis; conditions: human, hek293, 24 h
A549 [5] = test: Decrease in STAT3 protein expression in human A549 cells in STAT3 levels at 2 uM after 24 hrs by Western blot analysis; type: functional, cell-based
Procedure, shortened: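 A549 cells exposed at 2 μM final concentration and collected 24 h later. Total protein lysate extracted and immunoblotted with antibodies against the EGFR/STAT3 pathway proteins. Erlotinib-treated cells were the positive control and untreated cells the negative control.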

A549 [6] = test: Induction of apoptosis in human A549 cells assessed as increase in p53 levels at 2 uM after 24 hrs by Western blot analysis; type: functional, cell-based
Procedure, shortened: (§2)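 A549 cells given 2 μM final concentration for 24 h. Total lysate probed by western blot for apoptosis-related proteins (Bax, p53, p21, caspase-3, Bcl2). Erlotinib served as positive control and untreated cells as negative control.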

A549 [7] = test: Induction of apoptosis in human A549 cells assessed as increase in p21 levels at 2 uM after 24 hrs by Western blot analysis; type: functional, cell-based; procedure, shortened: as §2
A549 [8] = test: Induction of apoptosis in human A549 cells assessed as increase in Bax levels at 2 uM after 24 hrs by Western blot analysis; type: functional, cell-based; procedure, shortened: as §2
A549 [9] = test: Induction of apoptosis in human A549 cells assessed as decrease in Bcl2 levels at 2 uM after 24 hrs by Western blot analysis; type: functional, cell-based; procedure, shortened: as §2
HEK293 [10] = test: Induction of apoptosis in HEK293 cells assessed as effect on p21 levels after 24 hrs by Western blot analysis; type: cell-based; conditions: human, hek293, 24 h
HEK293 [11] = test: Induction of apoptosis in HEK293 cells assessed as effect on p53 levels after 24 hrs by Western blot analysis; type: cell-based; conditions: human, hek293, 24 h
HEK293 [12] = test: Induction of apoptosis in HEK293 cells assessed as effect on Bax levels after 24 hrs by Western blot analysis; type: cell-based; conditions: human, hek293, 24 h
HEK293 [13] = test: Induction of apoptosis in HEK293 cells assessed as effect on Bcl2 levels after 24 hrs by Western blot analysis; type: cell-based; conditions: human, hek293, 24 h
A549 [14] = test: Induction of apoptosis in human A549 cells assessed as decrease in pro-caspase-9 levels at 2 uM after 24 hrs by Western blot analysis; type: functional, cell-based

SMILES	pIC50 (MDA-MB-231)	pIC50 (A549 [1])	pIC50 (DU-145)	pIC50 (HEK293 [2])	other results
COc1ccc(-c2cc(C(=O)/C=C/c3ccc(Cl)cc3)nc3cc(-c4ccccc4)nn23)cc1OC	4.62	4.66	4.65	4.41	
C#Cc1cccc(Nc2ncnc3cc(OCCOC)c(OCCOC)cc23)c1 [ERLOTINIB]	4.83	4.98	4.74	4.52	Activity (A549 [3]): 24.5%; Activity (HEK293 [4]): Non-Toxic; Activity (A549 [5]): inactive
COc1ccc(/C=C/C(=O)c2cc(-c3cc(OC)c(OC)c(OC)c3)n3nc(-c4ccccc4)cc3n2)cc1	4.78	4.67	4.77	4.33	
COc1ccc(-c2cc(/C=C/C(=O)c3ccccc3)nc3cc(-c4ccccc4)nn23)cc1	5.00	5.07	4.86	4.27	
COc1ccc(/C=C/C(=O)c2cc(-c3ccc(OC)c(OC)c3)n3nc(-c4ccccc4)cc3n2)cc1	4.66	4.72	4.83	4.29	
COc1cc(-c2cc(/C=C/C(=O)c3ccc(Cl)cc3)nc3cc(-c4ccccc4)nn23)cc(OC)c1OC	4.49	4.81	4.53	≤ 4.00	
COc1ccc(-c2cc(/C=C/C(=O)c3ccccc3)nc3cc(-c4ccccc4)nn23)cc1OC	4.93	4.97	5.00	4.29	
COc1ccc(-c2cc(C(=O)/C=C/c3ccc(C)cc3)nc3cc(-c4ccccc4)nn23)cc1OC	4.65	4.65	4.71	4.24	
COc1cc(C(=O)/C=C/c2cc(-c3cc(OC)c(OC)c(OC)c3)n3nc(-c4ccccc4)cc3n2)cc(OC)c1OC	4.61	4.69	4.46	≤ 4.00	
COc1ccc(C(=O)/C=C/c2cc(-c3cc(OC)c(OC)c(OC)c3)n3nc(-c4ccccc4)cc3n2)cc1	4.88	4.84	4.60	4.10	
COc1cc(-c2cc(/C=C/C(=O)c3ccccc3)nc3cc(-c4ccccc4)nn23)cc(OC)c1OC	4.80	4.74	4.46	≤ 4.00	
COc1ccc(/C=C/C(=O)c2cc(-c3cc(OC)c(OC)c(OC)c3)n3nc(-c4ccccc4)cc3n2)cc1OC	4.85	4.69	4.81	4.39	
COc1cc(-c2cc(C(=O)/C=C/c3ccc(C)cc3)nc3cc(-c4ccccc4)nn23)cc(OC)c1OC	4.73	4.70	4.66	4.25	
COc1ccc(C(=O)/C=C/c2cc(-c3ccc(OC)c(OC)c3)n3nc(-c4ccccc4)cc3n2)cc1OC	5.59	5.41	5.14	4.49	Activity (A549 [3]): 29.5%; Activity (HEK293 [4]): Non-Toxic; Activity (A549 [5]): Active; Activity (A549 [6]): Active; Activity (A549 [7]): Active; Activity (A549 [8]): Active; Activity (A549 [9]): Active; Activity (HEK293 [10]): Non-Toxic; Activity (HEK293 [11]): Non-Toxic; Activity (HEK293 [12]): Non-Toxic; Activity (HEK293 [13]): Non-Toxic; Activity (A549 [14]): Active
COc1cc(-c2cc(C(=O)/C=C/c3ccccc3)nc3cc(-c4ccccc4)nn23)cc(OC)c1OC	4.72	4.75	4.79	4.35	
COc1cc(-c2cc(C(=O)/C=C/c3ccc(Cl)cc3)nc3cc(-c4ccccc4)nn23)cc(OC)c1OC	4.67	4.62	4.71	4.27	
COc1ccc(-c2cc(/C=C/C(=O)c3ccc(C)c(C)c3)nc3cc(-c4ccccc4)nn23)cc1OC	4.94	5.03	4.92	4.34	
COc1cc(/C=C/C(=O)c2cc(-c3cc(OC)c(OC)c(OC)c3)n3nc(-c4ccccc4)cc3n2)cc(OC)c1OC	4.74	4.59	4.75	4.39	
COc1ccc(-c2cc(/C=C/C(=O)c3cc(OC)c(OC)c(OC)c3)nc3cc(-c4ccccc4)nn23)cc1OC	5.33	5.14	5.08	4.46	Activity (A549 [3]): 33.11%; Activity (HEK293 [4]): Non-Toxic; Activity (A549 [5]): Active; Activity (A549 [6]): Active; Activity (A549 [7]): Active; Activity (A549 [8]): Active; Activity (A549 [9]): Active; Activity (HEK293 [10]): Non-Toxic; Activity (HEK293 [11]): Non-Toxic; Activity (HEK293 [12]): Non-Toxic; Activity (HEK293 [13]): Non-Toxic; Activity (A549 [14]): Active
COc1ccc(-c2cc(C(=O)/C=C/c3ccccc3)nc3cc(-c4ccccc4)nn23)cc1OC	4.63	4.73	4.81	4.19	
COc1cc(-c2cc(/C=C/C(=O)c3ccc(C)c(C)c3)nc3cc(-c4ccccc4)nn23)cc(OC)c1OC	4.87	4.97	4.81	4.14	
COc1ccc(C(=O)/C=C/c2cc(-c3ccc(OC)c(OC)c3)n3nc(-c4ccccc4)cc3n2)cc1	4.86	4.92	4.84	4.40	
COc1ccc(C(=O)/C=C/c2cc(-c3cc(OC)c(OC)c(OC)c3)n3nc(-c4ccccc4)cc3n2)cc1OC	4.74	4.75	4.52	4.09	
COc1ccc(-c2cc(/C=C/C(=O)c3ccc(C)cc3)nc3cc(-c4ccccc4)nn23)cc1OC	4.70	4.76	4.57	4.20	
COc1cc(-c2cc(/C=C/C(=O)c3ccc(C)cc3)nc3cc(-c4ccccc4)nn23)cc(OC)c1OC	4.62	4.71	4.57	4.30	
COc1ccc(-c2cc(C(=O)/C=C/c3cc(OC)c(OC)c(OC)c3)nc3cc(-c4ccccc4)nn23)cc1OC	4.78	4.81	4.83	4.33	
COc1ccc(-c2cc(/C=C/C(=O)c3ccc(Cl)cc3)nc3cc(-c4ccccc4)nn23)cc1OC	4.77	4.81	4.67	4.36	
COc1ccc(C(=O)/C=C/c2cc(-c3ccc(OC)cc3)n3nc(-c4ccccc4)cc3n2)cc1	5.20	5.54	5.07	4.44	Activity (A549 [3]): 29.6%; Activity (HEK293 [4]): Non-Toxic; Activity (A549 [5]): Active; Activity (A549 [6]): Active; Activity (A549 [7]): Active; Activity (A549 [8]): Active; Activity (A549 [9]): Active; Activity (HEK293 [10]): Non-Toxic; Activity (HEK293 [11]): Non-Toxic; Activity (HEK293 [12]): Non-Toxic; Activity (HEK293 [13]): Non-Toxic; Activity (A549 [14]): Active
COc1ccc(-c2cc(/C=C/C(=O)c3ccc(OC)c(OC)c3)nc3cc(-c4ccccc4)nn23)cc1	5.06	5.13	4.79	4.31	
